Legend:
[1] = Pharmacokinetics of telatinib in phase I patients; type: in vivo, human; details: for Dose normalized AUC, mean: cycle 1 day 14, 150 mg tablets
[2] = phase I and pharmacological study; cited from earlier work
[3] = system: adenosine triphosphate binding cassette (ABC) B1 (ABCB1) transporter; details: in vitro studies; data on file at Bayer Pharmaceuticals Corporation; cited from earlier work
[4] = system: patients with advanced or metastatic solid tumors; test: Telatinib-induced toxicity in phase I patients; type: in vivo, human
Procedure, shortened: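 Patients with advanced or metastatic solid tumours (ECOG ≤2) took test compound orally, od or bid, continuously (20 mg od to 1,500 mg bid). Adverse events were graded by NCI-CTC v3.0 over all treatment cycles. KDR and FLT4 SNPs were TaqMan-genotyped on a dynamic array using DNA from residual frozen blood. Toxicity was compared by two-sided chi-square (3×2 genotype; 2×2 carrier vs noncarrier).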

[5] = all treatment cycles, 33 patients, all dose levels

## CNC(=O)c1cc(COc2nnc(Nc3ccc(Cl)cc3)c3ccoc23)ccn1 [telatinib, Telatinib]
[1]; ABCB1 1236C>T genotype CC, n=9
  Dose normalized AUC, mean: 7.84
[1]; ABCB1 1236C>T genotype CT, n=15
  Dose normalized AUC, mean: 11.60
[1]; ABCB1 1236C>T genotype TT, n=5
  Dose normalized AUC, mean: 4.82
[1]; ABCB1 2677G>A/T genotype GG, n=9
  Dose normalized AUC, mean: 7.84
[1]; ABCB1 2677G>A/T genotype TG, n=15
  Dose normalized AUC, mean: 11.60
[1]; ABCB1 2677G>A/T genotype TT, n=5
  Dose normalized AUC, mean: 4.82
[1]; ABCB1 3435C>T genotype CC, n=7
  Dose normalized AUC, mean: 7.30
[1]; ABCB1 3435C>T genotype CT, n=16
  Dose normalized AUC, mean: 11.10
[1]; ABCB1 3435C>T genotype TT, n=6
  Dose normalized AUC, mean: 6.65
[1]; ABCB1 -129T>C genotype CC, n=1
  Dose normalized AUC, mean: 11.79
[1]; ABCB1 -129T>C genotype TC, n=2
  Dose normalized AUC, mean: 15.65
[1]; ABCB1 -129T>C genotype TT, n=26
  Dose normalized AUC, mean: 8.67
[1]; ABCC1 825T>C genotype TC, n=11
  Dose normalized AUC, mean: 10.90
[1]; ABCC1 825T>C genotype TT, n=18
  Dose normalized AUC, mean: 8.26
[1]; ABCC1 1062T>C genotype CC, n=2
  Dose normalized AUC, mean: 13.45
[1]; ABCC1 1062T>C genotype TC, n=10
  Dose normalized AUC, mean: 9.95
[1]; ABCC1 1062T>C genotype TT, n=17
  Dose normalized AUC, mean: 8.36
[1]; ABCC1 2012G>T genotype GG, n=24
  Dose normalized AUC, mean: 8.80
[1]; ABCC1 2012G>T genotype GT, n=4
  Dose normalized AUC, mean: 13.46
[1]; ABCC1 2012G>T genotype TT, n=1
  Dose normalized AUC, mean: 3.63
[1]; ABCC1 rs129081 genotype CC, n=5
  Dose normalized AUC, mean: 10.22
[1]; ABCC1 rs129081 genotype GC, n=15
  Dose normalized AUC, mean: 10.44
[1]; ABCC1 rs129081 genotype GG, n=9
  Dose normalized AUC, mean: 6.77
[1]; ABCG2 346G>A genotype AG, n=4
  Dose normalized AUC, mean: 6.00
[1]; ABCG2 346G>A genotype GG, n=25
  Dose normalized AUC, mean: 9.78
[1]; ABCG2 421C>A genotype CA, n=6
  Dose normalized AUC, mean: 10.48
[1]; ABCG2 421C>A genotype CC, n=23
  Dose normalized AUC, mean: 8.95
[1]; oral, cycle 1 day 14 (steady-state), AUC(0–12)/actual dose
  Dose normalized AUC(0–12), mean (range): 9.26 (0.98–34.60) µg.hr/L per mg of dose
[2]
  AUC(0–12) interpatient variability, % coefficient of variation: 20–150%
  Cmax interpatient variability, % coefficient of variation: 20–150%
  dose proportionality of pharmacokinetics: dose proportional
[3]
  substrate of the ABCB1 transporter: weak substrate
[4]; 33 patients
  Grade 3–4 toxicity, number of patients: 3 patients
[4]; 33 patients, unrelated to dose
  Hypertension (most frequently observed side-effect), number of patients: 7 n
[4]; FLT4 1480A>G genotype AA
  Toxicity: any toxicity grade 1–4 all cycles, No (number of patients): 7
  Toxicity: any toxicity grade 1–4 all cycles, Yes (number of patients): 20
[4]; FLT4 1480A>G genotype AG
  Toxicity: any toxicity grade 1–4 all cycles, No (number of patients): 3
  Toxicity: any toxicity grade 1–4 all cycles, Yes (number of patients): 3
[4]; FLT4 2670C>G genotype CC
  Toxicity: any toxicity grade 1–4 all cycles, No (number of patients): 6
  Toxicity: any toxicity grade 1–4 all cycles, Yes (number of patients): 11
[4]; FLT4 2670C>G genotype CG
  Toxicity: any toxicity grade 1–4 all cycles, No (number of patients): 3
  Toxicity: any toxicity grade 1–4 all cycles, Yes (number of patients): 9
[4]; FLT4 2670C>G genotype GG
  Toxicity: any toxicity grade 1–4 all cycles, No (number of patients): 1
  Toxicity: any toxicity grade 1–4 all cycles, Yes (number of patients): 3
[4]; KDR 1192G>A genotype CC
  Toxicity: any toxicity grade 1–4 all cycles, No (number of patients): 5
  Toxicity: any toxicity grade 1–4 all cycles, Yes (number of patients): 19
[4]; KDR 1192G>A genotype TC
  Toxicity: any toxicity grade 1–4 all cycles, No (number of patients): 4
  Toxicity: any toxicity grade 1–4 all cycles, Yes (number of patients): 4
[4]; KDR 1192G>A genotype TT
  Toxicity: any toxicity grade 1–4 all cycles, No (number of patients): 1
  Toxicity: any toxicity grade 1–4 all cycles, Yes (number of patients): 0
[4]; KDR 1719A>T genotype AA
  Toxicity: any toxicity grade 1–4 all cycles, No (number of patients): 1
  Toxicity: any toxicity grade 1–4 all cycles, Yes (number of patients): 1
[4]; KDR 1719A>T genotype TA
  Toxicity: any toxicity grade 1–4 all cycles, No (number of patients): 4
  Toxicity: any toxicity grade 1–4 all cycles, Yes (number of patients): 9
[4]; KDR 1719A>T genotype TT
  Toxicity: any toxicity grade 1–4 all cycles, No (number of patients): 5
  Toxicity: any toxicity grade 1–4 all cycles, Yes (number of patients): 13
[4]; KDR -604T>C genotype CC
  Toxicity: any toxicity grade 1–4 all cycles, No (number of patients): 3
  Toxicity: any toxicity grade 1–4 all cycles, Yes (number of patients): 7
[4]; KDR -604T>C genotype CT
  Toxicity: any toxicity grade 1–4 all cycles, No (number of patients): 5
  Toxicity: any toxicity grade 1–4 all cycles, Yes (number of patients): 13
[4]; KDR -604T>C genotype TT
  Toxicity: any toxicity grade 1–4 all cycles, No (number of patients): 2
  Toxicity: any toxicity grade 1–4 all cycles, Yes (number of patients): 3
[4]; [5]
  Any toxicity grade 1–4, patients: 23 (70) n (%)
  Any toxicity grade 3 or 4, patients: 3 (9) n (%)
  Hypertension grade 1–4, patients: 7 (21) n (%)
  Hypertension grade 3 or 4, patients: 2 (6) n (%)
[4]; during all treatment cycles
  any grade 1–4 toxicity, number of patients: 23 out of 33 patients
[4]; during all treatment cycles, 33 patients
  any grade 1–4 toxicity, share of patients: 70%
